Calls of active or inactive are those of the source. The rule behind the calls is not given here.
Key:
[1] = biological target: T1, Delta(24)-sterol reductase (Mus musculus) (UniProt Q8VCH6); experiment: Inhibition of DR24 in Dhcr7-deficient mouse Neuro2a cells assessed as decrease in 7-DHC levels at 1 uM by LC-MS/GC-MS analysis; assay type: cell-based
T1 sequence (whole entry): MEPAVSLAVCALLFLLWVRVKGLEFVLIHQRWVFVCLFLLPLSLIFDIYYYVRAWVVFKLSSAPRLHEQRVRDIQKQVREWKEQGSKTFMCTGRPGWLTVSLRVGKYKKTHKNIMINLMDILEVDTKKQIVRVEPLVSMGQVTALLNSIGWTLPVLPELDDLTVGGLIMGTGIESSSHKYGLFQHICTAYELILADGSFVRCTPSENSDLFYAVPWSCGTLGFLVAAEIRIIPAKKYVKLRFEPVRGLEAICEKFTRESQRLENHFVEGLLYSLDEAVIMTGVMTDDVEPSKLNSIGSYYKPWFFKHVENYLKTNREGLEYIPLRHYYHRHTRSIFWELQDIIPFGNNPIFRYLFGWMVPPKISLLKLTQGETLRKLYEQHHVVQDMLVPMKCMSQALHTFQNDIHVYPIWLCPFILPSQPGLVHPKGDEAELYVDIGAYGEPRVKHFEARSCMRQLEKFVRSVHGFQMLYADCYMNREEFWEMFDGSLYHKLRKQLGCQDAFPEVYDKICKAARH
How it was run: (§1)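 Dhcr7-deficient Neuro2a cells (13000/well, 0.5% FBS medium) on predeposited compound, 24 h at 37 °C. Hoechst-stained and imaged to count cells. Lysed in methanol containing isotope-labelled sterol standards, derivatized with PTAD 20 min at RT, then isocratic C18 UPLC-MS/SRM. Remaining extract silylated with BSTFA for GC-MS, quantified against d7-cholesterol. Follow-up runs in triplicate.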

[2] = biological target: T2, 3-hydroxy-3-methylglutaryl-coenzyme A reductase (Mus musculus) (UniProt Q01237); experiment: Inhibition of HMGCoA reductase in Dhcr7-deficient mouse Neuro2a cells assessed as decrease in 7-DHC levels at 1 uM by LC-MS/GC-MS analysis; assay type: cell-based; how it was run: as §1
T2 sequence (whole entry): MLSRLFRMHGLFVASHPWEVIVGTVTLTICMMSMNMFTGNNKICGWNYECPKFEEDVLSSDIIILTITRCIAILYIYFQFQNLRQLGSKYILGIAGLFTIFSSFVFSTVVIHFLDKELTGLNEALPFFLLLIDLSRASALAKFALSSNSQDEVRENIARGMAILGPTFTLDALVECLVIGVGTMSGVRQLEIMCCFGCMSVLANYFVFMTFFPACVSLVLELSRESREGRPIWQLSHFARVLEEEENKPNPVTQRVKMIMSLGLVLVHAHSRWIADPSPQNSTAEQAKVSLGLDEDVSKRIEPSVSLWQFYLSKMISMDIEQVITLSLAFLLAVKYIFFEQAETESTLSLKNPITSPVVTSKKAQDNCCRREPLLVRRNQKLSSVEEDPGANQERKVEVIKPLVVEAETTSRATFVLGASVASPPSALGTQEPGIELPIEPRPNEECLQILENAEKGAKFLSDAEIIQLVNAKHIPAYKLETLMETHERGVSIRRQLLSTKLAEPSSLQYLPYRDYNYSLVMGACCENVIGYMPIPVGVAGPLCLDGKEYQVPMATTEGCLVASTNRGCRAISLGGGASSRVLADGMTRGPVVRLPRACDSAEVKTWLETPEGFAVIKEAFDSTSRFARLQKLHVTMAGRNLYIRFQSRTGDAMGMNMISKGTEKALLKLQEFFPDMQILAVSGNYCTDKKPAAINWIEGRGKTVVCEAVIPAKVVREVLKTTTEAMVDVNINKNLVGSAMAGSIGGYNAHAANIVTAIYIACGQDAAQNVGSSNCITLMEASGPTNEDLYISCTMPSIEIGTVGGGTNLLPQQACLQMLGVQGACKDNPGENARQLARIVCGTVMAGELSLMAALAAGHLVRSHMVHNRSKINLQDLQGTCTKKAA

N2a [3] = experiment: Decrease in 7-DHC levels in Dhcr7-deficient mouse Neuro2a cells at 1 uM by LC-MS/GC-MS analysis; assay type: functional, cell-based; how it was run: as §1
[4] = biological target: T3, 3-beta-hydroxysteroid-Delta(8),Delta(7)-isomerase (Mus musculus) (UniProt P70245); experiment: Inhibition of delta 8-7 isomerase in Dhcr7-deficient mouse Neuro2a cells assessed as decrease in 7-DHC levels at 1 uM by LC-MS/GC-MS analysis; assay type: cell-based; how it was run: as §1
T3 sequence (whole entry): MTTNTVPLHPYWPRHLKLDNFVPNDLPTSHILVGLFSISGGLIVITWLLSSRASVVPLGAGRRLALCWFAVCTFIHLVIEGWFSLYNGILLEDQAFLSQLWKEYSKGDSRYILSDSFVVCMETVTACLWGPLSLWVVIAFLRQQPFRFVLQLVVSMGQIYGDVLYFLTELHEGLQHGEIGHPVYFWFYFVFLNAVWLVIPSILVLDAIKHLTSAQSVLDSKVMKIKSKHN

N2a [5] = experiment: Decrease in lanosterol levels in mouse Neuro2a cells by LC-MS analysis; assay type: functional, cell-based
How it was run: (§2)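 Control Neuro2a cells (10000/well, 0.5% FBS) on compound, 24 h. Hoechst cell count, then methanol lysis with labelled standards (d7-7-DHC, 13C3-desmosterol, 13C3-lanosterol), PTAD derivatization 20 min at RT, UPLC-MS SRM. GC-MS of silylated extract for further sterols.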

N2a [6] = experiment: Decrease in desmosterol levels in mouse Neuro2a cells by LC-MS analysis; assay type: functional, cell-based; how it was run: as §2
[7] = biological target: T3, 3-beta-hydroxysteroid-Delta(8),Delta(7)-isomerase (Mus musculus); experiment: Inhibition of delta 8-7 isomerase in mouse Neuro2a cells assessed as decrease in 7-DHC levels at 1 uM by LC-MS/GC-MS analysis; assay type: cell-based; how it was run: as §2
[8] = biological target: T1, Delta(24)-sterol reductase (Mus musculus); experiment: Inhibition of DR24 in mouse Neuro2a cells assessed as decrease in 7-DHC levels at 1 uM by LC-MS/GC-MS analysis; assay type: cell-based; how it was run: as §2
[9] = biological target: T4, Lanosterol 14-alpha demethylase (Mus musculus, UniProt Q8K0C4); experiment: Inhibition of CYP51 in Dhcr7-deficient mouse Neuro2a cells assessed as decrease in 7-DHC levels at 1 uM by LC-MS/GC-MS analysis; assay type: cell-based
T4 sequence (Q8K0C4 whole entry): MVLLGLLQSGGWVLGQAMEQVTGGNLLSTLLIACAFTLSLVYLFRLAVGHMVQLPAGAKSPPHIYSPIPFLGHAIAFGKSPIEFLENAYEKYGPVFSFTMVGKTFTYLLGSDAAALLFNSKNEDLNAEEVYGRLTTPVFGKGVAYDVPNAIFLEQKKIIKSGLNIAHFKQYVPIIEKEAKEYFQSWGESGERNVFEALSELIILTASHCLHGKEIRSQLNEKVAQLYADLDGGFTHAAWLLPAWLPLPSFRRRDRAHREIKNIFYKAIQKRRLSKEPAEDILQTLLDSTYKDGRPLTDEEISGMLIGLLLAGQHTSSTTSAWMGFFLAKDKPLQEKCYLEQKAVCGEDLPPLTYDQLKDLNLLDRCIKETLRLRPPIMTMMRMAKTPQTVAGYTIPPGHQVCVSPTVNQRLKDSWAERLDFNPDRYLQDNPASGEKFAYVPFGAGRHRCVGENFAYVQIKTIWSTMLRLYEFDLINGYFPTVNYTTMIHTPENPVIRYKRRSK
How it was run: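 Follow-up (verification) assay in 96-well plates, run as the 384-well screen, in triplicate, at varying compound concentrations. Cells counted by Hoechst imaging, washed with PBS, then lysed in MeOH with BHT/TPP and isotope standards (d7-Chol, d7-7-DHC, 13C3-Des, 13C3-Lan). Sterols derivatised with PTAD for 20 min at RT and quantified by C18 UPLC-MS (SRM). Remaining sample silylated with BSTFA and run on GC-MS, quantified against d7-Chol.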

[10] = biological target: T5, Delta(24)-sterol reductase (Homo sapiens) (UniProt Q15392); experiment: Inhibition of DR24 in human SLOS fibroblasts assessed as decrease in 7-DHC levels at 10 nM after 5 days by LC-MS/GC-MS analysis
T5 sequence (whole entry): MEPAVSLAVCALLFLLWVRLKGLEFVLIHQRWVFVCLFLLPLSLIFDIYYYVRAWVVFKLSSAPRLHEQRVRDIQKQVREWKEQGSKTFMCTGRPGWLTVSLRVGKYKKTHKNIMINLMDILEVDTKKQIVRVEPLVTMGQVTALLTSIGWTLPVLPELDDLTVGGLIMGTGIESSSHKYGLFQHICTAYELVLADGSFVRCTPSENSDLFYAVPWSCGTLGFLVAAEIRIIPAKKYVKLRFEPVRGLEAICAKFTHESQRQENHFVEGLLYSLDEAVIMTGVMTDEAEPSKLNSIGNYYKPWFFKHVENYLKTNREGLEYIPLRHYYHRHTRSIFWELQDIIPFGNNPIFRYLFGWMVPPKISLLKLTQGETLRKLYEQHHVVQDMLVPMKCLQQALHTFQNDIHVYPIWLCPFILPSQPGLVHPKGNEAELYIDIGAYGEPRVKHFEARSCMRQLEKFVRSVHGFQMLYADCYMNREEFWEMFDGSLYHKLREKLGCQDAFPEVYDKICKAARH
How it was run: (§3)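 SLOS patient skin fibroblasts (passage 8–20) grown in 96-well plates in delipidated serum with compound for 5 days; three different SLOS lines. Sterols quantified by PTAD-derivatized UPLC-MS plus GC-MS; 7-DHC expressed as percentage of untreated cells.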

Fibroblast = experiment: Decrease in cholesterol levels in human SLOS fibroblasts at 10 nM after 5 days by LC-MS/GC-MS analysis; assay type: functional, cell-based; how it was run: as §3
[11] = Cytotoxicity against human SLOS fibroblasts at 5 uM after 5 days by Cell Titer assay; assay type: cell-based; details: fibroblast, 120 h

CC(=O)[C@H]1CC[C@H]2[C@@H]3CCC4=CC(=O)CC[C@]4(C)[C@H]3CC[C@]12C
inhibition [1]: Active

CCC(C)(C)C(=O)O[C@H]1C[C@@H](C)C=C2C=C[C@H](C)[C@H](CC[C@@H]3C[C@@H](O)CC(=O)O3)[C@H]21
7-DHC decrease call (active/inactive) [2]: Active

CCCC1O[C@@H]2C[C@H]3[C@@H]4CCC5=CC(=O)C=C[C@]5(C)[C@H]4[C@@H](O)C[C@]3(C)[C@]2(C(=O)CO)O1 (stereo not given in full)
Activity (N2a [3]): Active

CCN(CC)CCO[C@H]1CC[C@@]2(C)C(=CC[C@@H]3[C@@H]2CC[C@]2(C)C(=O)CC[C@@H]32)C1
Activity (N2a [3]): Active

CCN(CC)CCOc1ccc(C(O)(Cc2ccc(Cl)cc2)c2ccc(C)cc2)cc1 (stereo not given)
inhibition [1]: Active | inhibition [4]: Active

CC[C@H](C)C(=O)O[C@H]1CCC=C2C=C[C@H](C)[C@H](CC[C@@H]3C[C@@H](O)CC(=O)O3)[C@H]21
7-DHC decrease call (active/inactive) [2]: Active

CC[C@H](C)C(=O)O[C@H]1C[C@@H](C)C=C2C=C[C@H](C)[C@H](CC[C@@H]3C[C@@H](O)CC(=O)O3)[C@H]21
7-DHC decrease call (active/inactive) [2]: Active

CC[C@H](C)C(=O)O[C@H]1C[C@H](O)C=C2C=C[C@H](C)[C@H](CC[C@@H](O)C[C@@H](O)CC(=O)O)[C@H]21
7-DHC decrease call (active/inactive) [2]: Active

CCc1c(C)[nH]c2c1C(=O)C(CN1CCOCC1)CC2 (stereo not given)
inhibition [1]: Active

CN(C)CCC=C1c2ccccc2COc2ccccc21
inhibition [1]: Active

CN1CCN(CCCN2c3ccccc3Sc3ccc(C(F)(F)F)cc32)CC1
inhibition [1]: Active

CN1CCN(CCCN2c3ccccc3Sc3ccc(Cl)cc32)CC1
inhibition [1]: Active | inhibition [4]: Active

CN1CC[C@]2(c3cccc(O)c3)Cc3nc4ccccc4cc3C[C@H]2C1
inhibition [1]: Active

CO[C@H]1O[C@@H]2O[C@@]3(C)CC[C@H]4[C@H](C)CC[C@@H]([C@H]1C)[C@@]24OO3
7-DHC decrease call (active/inactive) [2]: Active

C[C@@H]1CC[C@H]2[C@@H](C)C(=O)O[C@@H]3O[C@@]4(C)CC[C@@H]1[C@]32OO4
inhibition [2]: Active

C[C@H]1c2cccc(O)c2C(=O)C2=C(O)[C@]3(O)C(=O)C(C(N)=O)=C(O)[C@@H](N(C)C)[C@@H]3[C@@H](O)[C@@H]21
Activity (N2a [3]): Active

Cc1ccc(NC(=O)c2ccc(CN3CCN(C)CC3)cc2)cc1Nc1nccc(-c2cccnc2)n1
inhibition [1]: Active

Clc1ccccc1CNC[C@H]1CC[C@H](CNCc2ccccc2Cl)CC1
Activity (N2a [5]): Active | Activity (N2a [6]): Active

O=C(CCCN1CCC(O)(c2ccc(Cl)cc2)CC1)c1ccc(F)cc1
Activity (N2a [5]): Active | Activity (N2a [6]): Active

O=C(O)C[C@H](O)C[C@H](O)/C=C/c1c(C2CC2)nc2ccccc2c1-c1ccc(F)cc1
7-DHC decrease call (active/inactive) [2]: Active | Activity (decrease in 7-DHC levels) [7]: Active | Decrease in 7-DHC levels (active/inactive call) [8]: Active

O=c1n(CCCN2CCN(c3cccc(Cl)c3)CC2)nc2ccccn12
Activity (N2a [5]): Active | Activity (N2a [6]): Active

OCCN1CCN(CCCN2c3ccccc3Sc3ccc(C(F)(F)F)cc32)CC1
inhibition [4]: Active

OCCN1CCN(CCCN2c3ccccc3Sc3ccc(Cl)cc32)CC1
inhibition [1]: Active | inhibition [4]: Active

OCCOCCN1CCN(C(c2ccccc2)c2ccc(Cl)cc2)CC1 (stereo not given)
inhibition [4]: Active

c1ccc(-c2ccc(C(c3ccccc3)n3ccnc3)cc2)cc1 (stereo not given) [BIFONAZOLE]
inhibition (INH) [9]: Active

Clc1ccccc1C(c1ccccc1)(c1ccccc1)n1ccnc1 [CLOTRIMAZOLE]
inhibition (INH) [9]: Active

Clc1ccc(COC(Cn2ccnc2)c2ccc(Cl)cc2Cl)cc1 (stereo not given) [ECONAZOLE]
inhibition (INH) [9]: Active

C[C@]12CC[C@@H]3c4ccc(O)cc4C[C@@H](CCCCCCCCC[S+]([O-])CCCC(F)(F)C(F)(F)F)[C@H]3[C@@H]1CC[C@@H]2O (stereo not given in full) [FULVESTRANT]
inhibition [10]: Active | inhibition [1]: Active | Activity (Fibroblast): inactive | Activity [11]: Toxic

Clc1ccc(COC(Cn2ccnc2)c2ccc(Cl)cc2Cl)c(Cl)c1 (stereo not given) [MICONAZOLE]
inhibition (INH) [9]: Active

Reference: ChEMBL document CHEMBL3774374, “The Effect of Small Molecules on Sterol Homeostasis: Measuring 7-Dehydrocholesterol in Dhcr7-Deficient Neuro2a Cells and Human Fibroblasts” (J Med Chem, 2016)
